Measured values taken from paper PMC2831464 (Clinical cancer research : an official journal of the …, 2010).
“Also recorded” adds a separate entry of the source.

How the values were obtained:
[1] = Exposure-toxicity relationship, sigmoid E-max model; type: in vivo, human
In short: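 Patients received a 1-h IV infusion of test compound daily × 5 every 21 days. Toxicity measure was the cycle 1 nadir of ANC and platelets, expressed as % decrease. Exposure metrics were total test compound AUC (day 1, cycle 1) and administered daily dosage level. Total rather than lactone parameters were used.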

[2] = tested on: CYP3A4; conditions: in-vitro data; cited from earlier work
[3] = Phase I dose escalation: dose limiting toxicities, MTD and CTCAE 3.0 toxicities; type: in vivo, human
In short: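 Adults (>18 y) had refractory solid tumors, ECOG ≤2 and adequate marrow, hepatic and renal function. Test compound in 5% dextrose (0.05–0.5 mg/mL) was given as a 1-h IV infusion daily × 5 every 21 days, within 4 h of reconstitution. Premedication was oral dexamethasone, ondansetron, loratadine, famotidine and diphenhydramine. […] DLTs were assessed in cycle 1 by CTCAE v3.0. MTD was the level below that giving DLT in ≥2 patients.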

[4] = cycle 1, all patients, sigmoid E-max model
[5] = total AR-67 AUC day 1 of cycle 1, sigmoid E-max model
[6] = CTCAE related toxicities, Blood/bone marrow
[7] = CTCAE related toxicities, Cardiac general
[8] = CTCAE related toxicities, Constitutional symptoms
[9] = CTCAE related toxicities, Dermatology/skin
[10] = CTCAE related toxicities, Gastrointestinal
[11] = CTCAE related toxicities, Hemorrhage/bleeding
[12] = CTCAE related toxicities, Infection
[13] = CTCAE related toxicities, Metabolic/laboratory
[14] = CTCAE related toxicities, Musculoskeletal
[15] = CTCAE related toxicities, Neurology
[16] = CTCAE related toxicities, Pulmonary

Structure (SMILES): CC[C@@]1(O)C(=O)OCc2c1cc1n(c2=O)Cc2c-1nc1ccc(O)cc1c2[Si](C)(C)C(C)(C)C [AR-67, 7-t-butyldimethylsilyl-10-hydroxycamptothecin]
- dosage level ED50 (95% CI) for % decrease in ANC [1, 4]: 6.1 (4.3 – 8.7) mg/m^2
- dosage level ED50 (95% CI) for % decrease in platelets [1, 4]: 4.9 (3.2 – 7.6) mg/m^2
- AUC ED50 (95% CI) for % decrease in ANC [1, 5]: 323.6 (231.9 – 451.6) hr*ng/mL
- AUC ED50 (95% CI) for % decrease in platelets [1, 5]: 364.2 (249.4 – 531.9) hr*ng/mL
- substrate for CYP3A4 [2]: is a substrate
- Common Grade 3 and 4 toxicities: anemia ([3]; 26 patients, all dosage levels): 11.5%
- Common Grade 3 and 4 toxicities: fatigue ([3]; 26 patients, all dosage levels): 15.4%
- Common Grade 3 and 4 toxicities: leukopenia (leukocytopenia) ([3]; 26 patients, all dosage levels): 23%
- Common Grade 3 and 4 toxicities: neutropenia ([3]; 26 patients, all dosage levels): 11.5%
- Common Grade 3 and 4 toxicities: thrombocytopenia ([3]; 26 patients, all dosage levels): 15.4%
- Diarrhea ([3]; 26 patients, all dosage levels): No diarrhea; also recorded: none of the patients experienced
- Infusion related allergic (hypersensitivity) reactions ([3]; 26 patients, premedicated, cremophor-ethanol formulation): none of the patients experienced; also recorded: no patients exhibited hypersensitivity reactions
- Hemoglobin, Grade 1 [3, 6]: 8
- Hemoglobin, Grade 2 [3, 6]: 12
- Hemoglobin, Grade 3 [3, 6]: 6
- Hemoglobin, Grade 4 [3, 6]: 0
- Hemoglobin, Total [3, 6]: 26
- Leukocytes (total WBC), Grade 1 [3, 6]: 18
- Leukocytes (total WBC), Grade 2 [3, 6]: 15
- Leukocytes (total WBC), Grade 3 [3, 6]: 8
- Leukocytes (total WBC), Grade 4 [3, 6]: 0
- Leukocytes (total WBC), Total [3, 6]: 41
- Monocytopenia, Grade 1 [3, 6]: 0
- Monocytopenia, Grade 2 [3, 6]: 0
- Monocytopenia, Grade 3 [3, 6]: 0
- Monocytopenia, Grade 4 [3, 6]: 1
- Monocytopenia, Total [3, 6]: 1
- Neutrophils/granulocytes (ANC/AGC), Grade 1 [3, 6]: 3
- Neutrophils/granulocytes (ANC/AGC), Grade 2 [3, 6]: 10
- Neutrophils/granulocytes (ANC/AGC), Grade 3 [3, 6]: 5
- Neutrophils/granulocytes (ANC/AGC), Grade 4 [3, 6]: 1
- Neutrophils/granulocytes (ANC/AGC), Total [3, 6]: 19
- Platelets, Grade 2 [3, 6]: 8
- Platelets, Grade 3 [3, 6]: 9
- Hypotension, Grade 1 [3, 7]: 0
- Hypotension, Grade 2 [3, 7]: 1
- Hypotension, Grade 3 [3, 7]: 0
- Hypotension, Grade 4 [3, 7]: 0
- Hypotension, Total [3, 7]: 1
- Fatigue (asthenia, lethargy, malaise), Grade 1 [3, 8]: 4
- Fatigue (asthenia, lethargy, malaise), Grade 3 [3, 8]: 8
- Fatigue (asthenia, lethargy, malaise), Grade 4 [3, 8]: 0
- Fatigue (asthenia, lethargy, malaise), Total [3, 8]: 26
- Fever (in the absence of neutropenia), Grade 1 [3, 8]: 0
- Fever (in the absence of neutropenia), Grade 2 [3, 8]: 1
- Fever (in the absence of neutropenia), Grade 3 [3, 8]: 0
- Fever (in the absence of neutropenia), Grade 4 [3, 8]: 0
- Fever (in the absence of neutropenia), Total [3, 8]: 1
- Insomnia, Grade 1 [3, 8]: 2
- Insomnia, Grade 2 [3, 8]: 5
- Insomnia, Grade 3 [3, 8]: 0
- Insomnia, Grade 4 [3, 8]: 0
- Insomnia, Total [3, 8]: 7
- Weight loss, Grade 1 [3, 8]: 2
- Weight loss, Grade 2 [3, 8]: 0
- Weight loss, Grade 3 [3, 8]: 0
- Weight loss, Grade 4 [3, 8]: 0
- Weight loss, Total [3, 8]: 2
- Nail changes, Grade 1 [3, 9]: 1
- Nail changes, Grade 2 [3, 9]: 0
- Nail changes, Grade 3 [3, 9]: 0
- Nail changes, Grade 4 [3, 9]: 0
- Nail changes, Total [3, 9]: 1
- Pruritus/itching/Dry skin/Flushing, Grade 2 [3, 9]: 0
- Pruritus/itching/Dry skin/Flushing, Grade 3 [3, 9]: 0
- Pruritus/itching/Dry skin/Flushing, Grade 4 [3, 9]: 0
- Pruritus/itching/Dry skin/Flushing, Total [3, 9]: 7
- Rash/desquamation, Grade 1 [3, 9]: 2
- Rash/desquamation, Grade 2 [3, 9]: 1
- Rash/desquamation, Grade 3 [3, 9]: 0
- Rash/desquamation, Grade 4 [3, 9]: 0
- Rash/desquamation, Total [3, 9]: 3
- Anorexia/Taste Alteration, Grade 1 [3, 10]: 4
- Anorexia/Taste Alteration, Grade 3 [3, 10]: 1
- Anorexia/Taste Alteration, Grade 4 [3, 10]: 0
- Anorexia/Taste Alteration, Total [3, 10]: 12
- Constipation/Dehydration, Grade 1 [3, 10]: 6
- Constipation/Dehydration, Grade 2 [3, 10]: 8
- Constipation/Dehydration, Grade 3 [3, 10]: 0
- Constipation/Dehydration, Grade 4 [3, 10]: 0
- Mucositis/stomatitis, Grade 1 [3, 10]: 2
- Mucositis/stomatitis, Grade 2 [3, 10]: 0
- Mucositis/stomatitis, Grade 3 [3, 10]: 0
- Mucositis/stomatitis, Grade 4 [3, 10]: 0
- Mucositis/stomatitis, Total [3, 10]: 2
- Nausea, Grade 2 [3, 10]: 0
- Nausea, Grade 3 [3, 10]: 0
- Nausea, Grade 4 [3, 10]: 0
- Hemorrhage, GI - Duodenum, Grade 1 [3, 11]: 0
- Hemorrhage, GI - Duodenum, Grade 2 [3, 11]: 0
- Hemorrhage, GI - Duodenum, Grade 3 [3, 11]: 1
- Hemorrhage, GI - Duodenum, Grade 4 [3, 11]: 0
- Hemorrhage, GI - Duodenum, Total [3, 11]: 1
- Febrile neutropenia, Grade 1 [3, 12]: 0
- Febrile neutropenia, Grade 2 [3, 12]: 0
- Febrile neutropenia, Grade 3 [3, 12]: 1
- Febrile neutropenia, Grade 4 [3, 12]: 2
- Febrile neutropenia, Total [3, 12]: 3
- Infection - ANC grade 0–2, Grade 1 [3, 12]: 3
- Infection - ANC grade 0–2, Grade 2 [3, 12]: 4
- Infection - ANC grade 0–2, Grade 3 [3, 12]: 0
- Infection - ANC grade 0–2, Grade 4 [3, 12]: 2
- Infection - ANC grade 0–2, Total [3, 12]: 9
- Infection with unknown ANC, Grade 1 [3, 12]: 2
- Infection with unknown ANC, Grade 2 [3, 12]: 1
- Infection with unknown ANC, Grade 3 [3, 12]: 0
- Infection with unknown ANC, Grade 4 [3, 12]: 0
- Infection with unknown ANC, Total [3, 12]: 3
- ALT, SGPT, Alkaline Phosphatase, Grade 1 [3, 13]: 8
- ALT, SGPT, Alkaline Phosphatase, Grade 2 [3, 13]: 0
- ALT, SGPT, Alkaline Phosphatase, Grade 3 [3, 13]: 0
- ALT, SGPT, Alkaline Phosphatase, Grade 4 [3, 13]: 0
- ALT, SGPT, Alkaline Phosphatase, Total [3, 13]: 8
- Electrolyte abnormalities, Grade 1 [3, 13]: 8
- Electrolyte abnormalities, Grade 2 [3, 13]: 0
- Electrolyte abnormalities, Grade 3 [3, 13]: 0
- Electrolyte abnormalities, Grade 4 [3, 13]: 0
- Electrolyte abnormalities, Total [3, 13]: 8
- Extremity-lower (gait/walking), Grade 1 [3, 14]: 1
- Extremity-lower (gait/walking), Grade 2 [3, 14]: 0
- Extremity-lower (gait/walking), Grade 3 [3, 14]: 0
- Extremity-lower (gait/walking), Grade 4 [3, 14]: 0
- Extremity-lower (gait/walking), Total [3, 14]: 1
- Muscle weakness – Lower extremity, Grade 1 [3, 14]: 0
- Muscle weakness – Lower extremity, Grade 2 [3, 14]: 3
- Muscle weakness – Lower extremity, Grade 3 [3, 14]: 1
- Muscle weakness – Lower extremity, Grade 4 [3, 14]: 0
- Muscle weakness – Lower extremity, Total [3, 14]: 4
- Dizziness, Grade 1 [3, 15]: 0
- Dizziness, Grade 2 [3, 15]: 1
- Dizziness, Grade 3 [3, 15]: 0
- Dizziness, Grade 4 [3, 15]: 0
- Dizziness, Total [3, 15]: 1
- Neuropathy: sensory, Grade 1 [3, 15]: 1
- Neuropathy: sensory, Grade 2 [3, 15]: 0
- Neuropathy: sensory, Grade 3 [3, 15]: 0
- Neuropathy: sensory, Grade 4 [3, 15]: 0
- Neuropathy: sensory, Total [3, 15]: 1
- Dyspnea, Grade 1 [3, 16]: 1
- Dyspnea, Grade 2 [3, 16]: 0
- Dyspnea, Grade 3 [3, 16]: 0
- Dyspnea, Grade 4 [3, 16]: 0
- Dyspnea, Total [3, 16]: 1
- Hiccoughs (hiccups, singultus), Grade 1 [3, 16]: 2
- Hiccoughs (hiccups, singultus), Grade 2 [3, 16]: 1
- Hiccoughs (hiccups, singultus), Grade 3 [3, 16]: 0
- Hiccoughs (hiccups, singultus), Grade 4 [3, 16]: 0
- Hiccoughs (hiccups, singultus), Total [3, 16]: 3
- DLT per Cohort ([3]; Level 5.5, 7.5 mg/m2/day daily × 5, n=7, cycle 1): one of seven
- DLT per Cohort ([3]; Level 6, 8.9 mg/m2/day daily × 5, n=4, cycle 1): two of four
- Day of ANC and platelet nadir ([3]; MTD level, cycle 1, recovered prior to day 22): 10 to 14 days
- maximum tolerated dosage (MTD) ([3]; iv over 1 hour daily × 5, every 21 days): 7.5 mg/m^2/day
- Patients with dose limiting toxicities ([3]; of 26 patients, 9 dosage levels): 5 patients
- recommended phase II dosage ([3]; ×5 q 21 days): 7.5 mg/m^2/day
